# pIC50: −log10 of the molar value. Active and inactive are the calls of the source. No cut-off for these calls is given here.
# Target: T1, Androgen receptor (Homo sapiens) (UniProt P10275)
# T1 sequence (whole entry): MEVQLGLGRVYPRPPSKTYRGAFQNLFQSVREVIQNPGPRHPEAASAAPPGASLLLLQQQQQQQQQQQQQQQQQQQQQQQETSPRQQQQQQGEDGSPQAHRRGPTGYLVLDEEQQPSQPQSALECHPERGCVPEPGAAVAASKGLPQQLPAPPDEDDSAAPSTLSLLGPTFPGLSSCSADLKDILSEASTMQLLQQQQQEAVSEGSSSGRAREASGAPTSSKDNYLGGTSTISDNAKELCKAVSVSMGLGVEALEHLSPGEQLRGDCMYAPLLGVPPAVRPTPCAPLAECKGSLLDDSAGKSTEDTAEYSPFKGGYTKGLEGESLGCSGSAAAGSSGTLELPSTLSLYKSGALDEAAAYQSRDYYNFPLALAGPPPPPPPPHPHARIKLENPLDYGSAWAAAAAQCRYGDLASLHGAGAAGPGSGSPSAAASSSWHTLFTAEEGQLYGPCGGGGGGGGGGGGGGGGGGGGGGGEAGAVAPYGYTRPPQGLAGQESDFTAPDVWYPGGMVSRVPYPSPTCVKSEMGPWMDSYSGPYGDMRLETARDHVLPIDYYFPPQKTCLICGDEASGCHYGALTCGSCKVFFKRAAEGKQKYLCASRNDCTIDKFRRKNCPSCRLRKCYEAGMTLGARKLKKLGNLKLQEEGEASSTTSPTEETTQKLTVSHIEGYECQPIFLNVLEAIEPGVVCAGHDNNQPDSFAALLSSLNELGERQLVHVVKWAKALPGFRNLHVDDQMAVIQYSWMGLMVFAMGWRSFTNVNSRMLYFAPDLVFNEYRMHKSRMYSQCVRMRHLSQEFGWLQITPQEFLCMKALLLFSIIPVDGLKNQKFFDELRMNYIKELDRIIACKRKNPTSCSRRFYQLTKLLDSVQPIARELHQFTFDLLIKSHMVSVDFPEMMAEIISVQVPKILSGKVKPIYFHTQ
# Experiment: Inhibition of androgen receptor binding function 3 in eGFP-expressing human LNCAP cells containing androgen-responsive probasin-derived promoter assessed as reduction in androgen receptor transcriptional activity at 3 uM after 3 days
# Format: cell-based
# Details: not given
row,inhibition,SMILES
1,> 50%,CC(C)N(Cc1ccco1)C(=O)c1cc2ccc(F)cc2[nH]1
2,> 50%,Cc1ccc2cc(C(=O)N(Cc3ccco3)C(C)C)[nH]c2c1
3,> 50%,CC(C)N(Cc1ccco1)C(=O)c1cc2cc(F)ccc2[nH]1
4,> 50%,Cc1ccc2[nH]c(C(=O)N(Cc3ccco3)C(C)C)cc2c1
5,> 50%,CC(C)N(Cc1ccco1)C(=O)c1cc2cc(C(F)(F)F)ccc2[nH]1
6,> 50%,Cc1ccc(CN(C(=O)c2cc3cc(F)ccc3[nH]2)C(C)C)o1

# Continued, molecule first:
row,SMILES,inhibition
1,Cc1ccc(CN(C(=O)c2cc3ccccc3[nH]2)C(C)C)o1,> 50%
2,N#CCCN(Cc1ccccc1)C(=O)c1cc2ccccc2[nH]1,> 50%
3,CN(Cc1ccc(Br)s1)C(=O)c1cc2ccc(F)cc2[nH]1,> 50%
4,Cc1ccc(CN(C)C(=O)c2cc3cc(F)ccc3[nH]2)o1,> 50%
5,CN(Cc1ccc(Br)o1)C(=O)c1cc2ccc(F)cc2[nH]1,> 50%
6,COCCN(Cc1ccco1)C(=O)c1cc2cc(F)ccc2[nH]1,> 50%
7,Cc1ccc2cc(C(=O)N(Cc3ccc(C)o3)C(C)C)[nH]c2c1,> 50%
8,O=C(c1cc2ccc(F)cc2[nH]1)N(Cc1ccco1)Cc1ccco1,> 50%
9,Cc1ccc(CN(C(=O)c2cc3cccc(F)c3[nH]2)C(C)C)o1,> 50%
10,Cc1ccc(CN(C(=O)c2cc3ccc(F)cc3[nH]2)C(C)C)o1,> 50%
11,Cc1ccc2[nH]c(C(=O)N(Cc3ccc(C)o3)C(C)C)cc2c1,> 50%
12,CN(Cc1cccs1)C(=O)c1cc2ccc(F)cc2[nH]1,> 50%

# Target: T2, Androgen receptor (Homo sapiens, UniProt P10275)
# T2 sequence (P10275 whole entry): T1 sequence (whole entry)
# Experiment: Inhibition of androgen receptor binding function 3 in human LNCAP cells containing androgen-responsive probasin-derived promoter assessed as reduction in PSA expression after 3 days by […] assay
# Format: cell-based
# Details: not given
# Outline: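 PSA levels measured in LNCaP cells across a dose range (0−6.25 μM in dose-response curve); IC50 from the dose-dependent decrease of PSA.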
row,pIC50,SMILES
1,6.28,CC(C)N(Cc1ccco1)C(=O)c1cc2ccc(F)cc2[nH]1
2,6.07,Cc1ccc2cc(C(=O)N(Cc3ccco3)C(C)C)[nH]c2c1
3,6.30,CC(C)N(Cc1ccco1)C(=O)c1cc2cc(F)ccc2[nH]1
4,5.92,Cc1ccc2[nH]c(C(=O)N(Cc3ccco3)C(C)C)cc2c1
5,5.28,CC(C)N(Cc1ccco1)C(=O)c1cc2cc(C(F)(F)F)ccc2[nH]1
6,5.86,Cc1ccc(CN(C(=O)c2cc3cc(F)ccc3[nH]2)C(C)C)o1

# The remaining lines, values behind:
row,SMILES,pIC50
1,Cc1ccc(CN(C(=O)c2cc3ccccc3[nH]2)C(C)C)o1,5.47
2,N#CCCN(Cc1ccccc1)C(=O)c1cc2ccccc2[nH]1,5.34
3,CN(Cc1ccc(Br)s1)C(=O)c1cc2ccc(F)cc2[nH]1,5.51
4,Cc1ccc(CN(C)C(=O)c2cc3cc(F)ccc3[nH]2)o1,5.18
5,CN(Cc1ccc(Br)o1)C(=O)c1cc2ccc(F)cc2[nH]1,5.09
6,COCCN(Cc1ccco1)C(=O)c1cc2cc(F)ccc2[nH]1,5.18
7,Cc1ccc2cc(C(=O)N(Cc3ccc(C)o3)C(C)C)[nH]c2c1,5.78
8,O=C(c1cc2ccc(F)cc2[nH]1)N(Cc1ccco1)Cc1ccco1,5.26
9,Cc1ccc(CN(C(=O)c2cc3cccc(F)c3[nH]2)C(C)C)o1,5.92
10,Cc1ccc(CN(C(=O)c2cc3ccc(F)cc3[nH]2)C(C)C)o1,6.08
11,Cc1ccc2[nH]c(C(=O)N(Cc3ccc(C)o3)C(C)C)cc2c1,5.75
12,CN(Cc1cccs1)C(=O)c1cc2ccc(F)cc2[nH]1,5.26

# Target: T2, Androgen receptor
# Details: not given
row,pIC50,SMILES
1,5.66,Cc1ccc(CN(C(=O)c2cc3ccc(F)cc3[nH]2)C(C)C)o1

# Target: T1, Androgen receptor (Homo sapiens)
# Experiment: Displacement of androgen from androgen binding site of androgen receptor (unknown origin)
# Details: not given
row,inhibition,SMILES
1,inactive,CC(C)N(Cc1ccco1)C(=O)c1cc2ccc(F)cc2[nH]1
2,inactive,Cc1ccc2cc(C(=O)N(Cc3ccco3)C(C)C)[nH]c2c1
3,inactive,CC(C)N(Cc1ccco1)C(=O)c1cc2cc(F)ccc2[nH]1
4,inactive,Cc1ccc2[nH]c(C(=O)N(Cc3ccco3)C(C)C)cc2c1
5,inactive,CC(C)N(Cc1ccco1)C(=O)c1cc2cc(C(F)(F)F)ccc2[nH]1
6,inactive,Cc1ccc(CN(C(=O)c2cc3cc(F)ccc3[nH]2)C(C)C)o1

# The remaining lines, values behind:
row,SMILES,inhibition
1,Cc1ccc(CN(C(=O)c2cc3ccccc3[nH]2)C(C)C)o1,inactive
2,N#CCCN(Cc1ccccc1)C(=O)c1cc2ccccc2[nH]1,inactive
3,CN(Cc1ccc(Br)s1)C(=O)c1cc2ccc(F)cc2[nH]1,inactive
4,Cc1ccc(CN(C)C(=O)c2cc3cc(F)ccc3[nH]2)o1,inactive
5,CN(Cc1ccc(Br)o1)C(=O)c1cc2ccc(F)cc2[nH]1,inactive
6,COCCN(Cc1ccco1)C(=O)c1cc2cc(F)ccc2[nH]1,inactive
7,Cc1ccc2cc(C(=O)N(Cc3ccc(C)o3)C(C)C)[nH]c2c1,inactive
8,O=C(c1cc2ccc(F)cc2[nH]1)N(Cc1ccco1)Cc1ccco1,inactive
9,Cc1ccc(CN(C(=O)c2cc3cccc(F)c3[nH]2)C(C)C)o1,inactive
10,Cc1ccc(CN(C(=O)c2cc3ccc(F)cc3[nH]2)C(C)C)o1,inactive
11,Cc1ccc2[nH]c(C(=O)N(Cc3ccc(C)o3)C(C)C)cc2c1,inactive
12,CN(Cc1cccs1)C(=O)c1cc2ccc(F)cc2[nH]1,inactive

# Test system: LNCaP
# Experiment: Antiproliferative activity against human LNCAP cells after 4 days by MTS assay
# Format: functional, cell-based
# Details: 96 h
# Outline: (§1)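 MTS viability assay in LNCaP (androgen-stimulated), enzalutamide-resistant MR49F (LNCaP-derived) and androgen-independent PC3 cells; compounds added in serial concentrations, viability read after 4 days of incubation; IC50 from dose-response curves.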
row,pIC50,SMILES
1,6.26,Cc1ccc(CN(C(=O)c2cc3ccc(F)cc3[nH]2)C(C)C)o1

# Test system: PC-3
# Experiment: Antiproliferative activity against androgen receptor-independent human PC3 cells after 4 days by MTS assay
# Format: functional, cell-based
# Details: not given
# Outline: as §1
row,SMILES,inhibition
1,Cc1ccc(CN(C(=O)c2cc3ccc(F)cc3[nH]2)C(C)C)o1,inactive

# Target: T2, Androgen receptor
# Experiment: Inhibition of androgen receptor binding function 3 in eGFP-expressing human LNCAP cells containing androgen-responsive probasin-derived promoter assessed as reduction in androgen receptor transcriptional activity after 3 days
# Format: cell-based
# Details: not given
# Outline: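 eGFP reporter of AR transcriptional activity in LNCaP cells; concentration titration (0−12.5 μM in dose-response); mean of two independent experiments in triplicate (n = 6), SEM; IC50 by fitting log inhibitor concentration vs % activation.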
row,pIC50,SMILES
1,6.37,CC(C)N(Cc1ccco1)C(=O)c1cc2ccc(F)cc2[nH]1
2,5.99,Cc1ccc2cc(C(=O)N(Cc3ccco3)C(C)C)[nH]c2c1
3,6.22,CC(C)N(Cc1ccco1)C(=O)c1cc2cc(F)ccc2[nH]1
4,5.89,Cc1ccc2[nH]c(C(=O)N(Cc3ccco3)C(C)C)cc2c1
5,5.28,CC(C)N(Cc1ccco1)C(=O)c1cc2cc(C(F)(F)F)ccc2[nH]1
6,5.96,Cc1ccc(CN(C(=O)c2cc3cc(F)ccc3[nH]2)C(C)C)o1

# Further lines, the molecule ahead of its results:
row,SMILES,pIC50
1,Cc1ccc(CN(C(=O)c2cc3ccccc3[nH]2)C(C)C)o1,5.48
2,N#CCCN(Cc1ccccc1)C(=O)c1cc2ccccc2[nH]1,5.12
3,CN(Cc1ccc(Br)s1)C(=O)c1cc2ccc(F)cc2[nH]1,5.45
4,Cc1ccc(CN(C)C(=O)c2cc3cc(F)ccc3[nH]2)o1,5.03
5,CN(Cc1ccc(Br)o1)C(=O)c1cc2ccc(F)cc2[nH]1,4.80
6,COCCN(Cc1ccco1)C(=O)c1cc2cc(F)ccc2[nH]1,5.19
7,Cc1ccc2cc(C(=O)N(Cc3ccc(C)o3)C(C)C)[nH]c2c1,5.54
8,O=C(c1cc2ccc(F)cc2[nH]1)N(Cc1ccco1)Cc1ccco1,5.39
9,Cc1ccc(CN(C(=O)c2cc3cccc(F)c3[nH]2)C(C)C)o1,6.00
10,Cc1ccc(CN(C(=O)c2cc3ccc(F)cc3[nH]2)C(C)C)o1,6.15
11,Cc1ccc2[nH]c(C(=O)N(Cc3ccc(C)o3)C(C)C)cc2c1,5.57
12,CN(Cc1cccs1)C(=O)c1cc2ccc(F)cc2[nH]1,5.47

# Target: T1, Androgen receptor (Homo sapiens)
# Experiment: Direct reversible binding affinity to super-streptavidin bound biotinylated androgen receptor ligand binding domain (unknown origin) expressed in Escherichia coli BL21 by bio-layer Interferometry assay
# Details: not given
# Outline: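 Biolayer interferometry of direct, reversible binding to AR LBD; dose-response with compound at 0−50 μM or 0−100 μM.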
row,Activity,SMILES
1,Dose-dependent effect,Cc1ccc(CN(C(=O)c2cc3ccccc3[nH]2)C(C)C)o1
2,Active,Cc1ccc(CN(C(=O)c2cc3ccc(F)cc3[nH]2)C(C)C)o1

# Test system: not listed separately
# Experiment: Antiproliferative activity against enzalutamide-resistant human MR49F cells after 4 days by MTS assay
# Format: functional, cell-based
# Details: 96 h
# Outline: as §1
row,SMILES,pIC50
1,Cc1ccc(CN(C(=O)c2cc3ccc(F)cc3[nH]2)C(C)C)o1,5.88

# Test system: MR49F
# Experiment: Antiproliferative activity against enzalutamide-resistant human MR49F cells at 10 uM after 4 days by MTS assay
# Format: functional, cell-based
# Details: not given
row,SMILES,inhibition
1,CNC(=O)c1ccc(N2C(=S)N(c3ccc(C#N)c(C(F)(F)F)c3)C(=O)C2(C)C)cc1F,inactive

# Test system: not listed separately
# Experiment: Solubility of the compound at high drug level
# Format: physicochemical
# Details: not given
row,solubility,SMILES
1,Insoluble,CC(C)N(Cc1ccco1)C(=O)c1cc2ccc(F)cc2[nH]1
2,Insoluble,CC(C)N(Cc1ccco1)C(=O)c1cc2cc(F)ccc2[nH]1

# Target: T1, Androgen receptor (Homo sapiens)
# Experiment: Displacement of SRC2 peptide from activation function 2 domain of androgen receptor (unknown origin)
# Details: not given
row,inhibition,SMILES
1,inactive,CC(C)N(Cc1ccco1)C(=O)c1cc2ccc(F)cc2[nH]1
2,inactive,Cc1ccc2cc(C(=O)N(Cc3ccco3)C(C)C)[nH]c2c1
3,inactive,CC(C)N(Cc1ccco1)C(=O)c1cc2cc(F)ccc2[nH]1
4,inactive,Cc1ccc2[nH]c(C(=O)N(Cc3ccco3)C(C)C)cc2c1
5,inactive,CC(C)N(Cc1ccco1)C(=O)c1cc2cc(C(F)(F)F)ccc2[nH]1
6,inactive,Cc1ccc(CN(C(=O)c2cc3cc(F)ccc3[nH]2)C(C)C)o1

# Further lines, the molecule ahead of its results:
row,SMILES,inhibition
1,Cc1ccc(CN(C(=O)c2cc3ccccc3[nH]2)C(C)C)o1,inactive
2,N#CCCN(Cc1ccccc1)C(=O)c1cc2ccccc2[nH]1,inactive
3,CN(Cc1ccc(Br)s1)C(=O)c1cc2ccc(F)cc2[nH]1,inactive
4,Cc1ccc(CN(C)C(=O)c2cc3cc(F)ccc3[nH]2)o1,inactive
5,CN(Cc1ccc(Br)o1)C(=O)c1cc2ccc(F)cc2[nH]1,inactive
6,COCCN(Cc1ccco1)C(=O)c1cc2cc(F)ccc2[nH]1,inactive
7,Cc1ccc2cc(C(=O)N(Cc3ccc(C)o3)C(C)C)[nH]c2c1,inactive
8,O=C(c1cc2ccc(F)cc2[nH]1)N(Cc1ccco1)Cc1ccco1,inactive
9,Cc1ccc(CN(C(=O)c2cc3cccc(F)c3[nH]2)C(C)C)o1,inactive
10,Cc1ccc(CN(C(=O)c2cc3ccc(F)cc3[nH]2)C(C)C)o1,inactive
11,Cc1ccc2[nH]c(C(=O)N(Cc3ccc(C)o3)C(C)C)cc2c1,inactive
12,CN(Cc1cccs1)C(=O)c1cc2ccc(F)cc2[nH]1,inactive

# From ChEMBL document CHEMBL3351962, “Discovery of 1H-indole-2-carboxamides as novel inhibitors of the androgen receptor binding function 3 (BF3)” (J Med Chem, 2014)
